Columns and labels:
[1] = Oral bioavailability in dog at 3 mg/kg administered as single dose after 24 hrs by liquid chromatography-mass spectroscopy; type: ADME, organism-based, Canis lupus familiaris; conditions: in vivo
[2] = Half life in rat at 3 mg/kg, po administered as single dose by liquid chromatography-mass spectroscopy; type: ADME, organism-based; parameters: dose 3 mg/kg, route oral; conditions: in vivo
[3] = tested on: Human immunodeficiency virus 1; assay: Antiviral activity against HIV1 isolate 05-121799 assessed as inhibition of viral replication after 7 days by scintillation counting; type: functional, organism-based; conditions: Human immunodeficiency virus 1, isolate 05-121799, 168 h
[4] = Oral bioavailability in mouse at 3 mg/kg administered as single dose after 24 hrs by liquid chromatography-mass spectroscopy; type: ADME, organism-based; conditions: in vivo
[5] = molecular target: C-X-C chemokine receptor type 4 (Homo sapiens) (UniProt P61073); assay: Antagonist activity at human CXCR4 expressed in HEK293 cells assessed as inhibition of SDF1-induced increase in intracellular calcium level treated 15 mins before agonist challenge measured after 1 hr by FLIPR assay relative to control; type: functional, cell-based
How it was run: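 HEK-293 cells transiently transduced by BacMam with CXCR4 (MOI 50) and chimeric Gqi5 (MOI 12.5), plated 40,000 per well, left 24 h at 37°C for expression. Cells then loaded with calcium dye in DMEM/F-12 containing 2.5 mM probenecid and 0.1% BSA for 1 h at 37°C. Intracellular calcium read by FLIPR. For antagonism, compound was added 15 min before SDF-1, used at an EC80 concentration.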

[6] = tested on: Human immunodeficiency virus 1; assay: Antiviral activity against HIV1 isolate 05-121782 assessed as inhibition of viral replication after 7 days by scintillation counting; type: functional, organism-based; conditions: Human immunodeficiency virus 1, isolate 05-121782, 168 h
[7] = tested on: Human immunodeficiency virus 1; assay: Antiviral activity against HIV1 3B infected in human PBMC assessed as inhibition of viral replication after 7 days by scintillation counting; type: functional, organism-based; conditions: Human immunodeficiency virus 1, 3B, 168 h
How it was run: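 PHA/IL-2-stimulated donor PBMCs at 4 × 10^6 cells/ml in RPMI with 20% FCS and 10% IL-2. Cells were pre-incubated with compound for 1 h, then infected with HIV-1 IIIB pre-mixed with compound for 7 days at 37°C. Supernatant reverse transcriptase was measured with poly(rA)·oligo(dT) and [3H]dTTP for 2 h, captured on DE-81 filters, and counted.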

[8] = tested on: Human immunodeficiency virus 1; assay: Antiviral activity against HIV1 isolate 05-121773 assessed as inhibition of viral replication after 7 days by scintillation counting; type: functional, organism-based; conditions: Human immunodeficiency virus 1, isolate 05-121773, 168 h
[9] = Oral bioavailability in rat at 3 mg/kg administered as single dose after 24 hrs by liquid chromatography-mass spectroscopy; type: ADME, organism-based; conditions: in vivo
HEK293 = assay: Cytotoxicity against HEK293 cells after 24 hrs by MTS assay; type: cell-based; conditions: Homo sapiens, HEK293, 24 h
How it was run: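 Viability in the cell-cell fusion format (BacMam-transduced HEK-293 cells mixed with HOS cells). Compound was added to the cell mix, and viability was read after 24 h with MTS dye.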

Cavia porcellus = species: Cavia porcellus; assay: Inhibition of guinea pig ileum ACE at 30 uM; type: tissue-based
How it was run: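 Isolated guinea pig ileum preparation; ACE inhibition measured as maximal inhibition at 30 μM.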

Chain of C-X-C chemokine receptor type 4 (Homo sapiens) (P61073 whole entry): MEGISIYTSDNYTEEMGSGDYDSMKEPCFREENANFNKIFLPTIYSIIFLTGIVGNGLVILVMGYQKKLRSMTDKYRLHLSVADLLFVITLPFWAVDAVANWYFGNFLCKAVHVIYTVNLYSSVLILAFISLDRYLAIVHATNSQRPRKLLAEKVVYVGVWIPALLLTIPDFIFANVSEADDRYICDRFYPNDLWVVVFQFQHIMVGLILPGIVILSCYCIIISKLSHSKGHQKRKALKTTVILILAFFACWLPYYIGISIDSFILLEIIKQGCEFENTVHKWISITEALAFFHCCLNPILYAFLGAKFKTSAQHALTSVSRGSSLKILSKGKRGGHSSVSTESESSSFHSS

Structure (SMILES): CN1CCN(c2cccc3nc(CN(C)[C@H]4CCCc5cccnc54)c(CO)n23)CC1
- bioavailability [1]: 21%
- half-life [2]: 8.6 h
- IC50 [3]: 1 nM
- bioavailability [4]: 10%
- inhibition [5]: 110%
- IC50 [6]: 1 nM
- IC50 [7]: 4.6 nM
- IC50 [8]: 1 nM
- bioavailability [9]: 21%
- IC50 (HEK293): > 1000 nM
- inhibition (Cavia porcellus): 26%

From ChEMBL document CHEMBL1240366, “Blockade of X4-tropic HIV-1 cellular entry by GSK812397, a potent noncompetitive CXCR4 receptor antagonist” (Antimicrob Agents Chemother, 2010)
